Source: ChEMBL document CHEMBL1629556 (2008)
In brackets after ≈: the same amount, converted by molar mass. Activity calls are given as the source filed them. No cut-off for these calls is given here.

Legend:
Staphylococcus aureus [1] = assay: Antibacterial activity against Staphylococcus aureus isolate 2712 assessed as reduction in bacterial count at 20 ug/ml after 24 hrs by time-kill assay; format: functional, organism-based
How it was run: (§1)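 Overnight Mueller-Hinton broth cultures were diluted in cation-adjusted MH broth. About 10^6 to 10^7 CFU went into MH broth with 20 μg/ml dicloxacillin at 35°C. Viable counts were made by spreading 0.1 ml at 0, 1, 3, 6, 9, 14, 24, 30, 42 and 48 h. Three runs, with the median CFU plotted semilogarithmically.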

Staphylococcus aureus [2] = assay: Antibacterial activity against Staphylococcus aureus isolate 1326 infected in Wistar rat thigh infection model assessed as bacterial load per gram of thigh at 200 mg/kg, sc administered 2 hrs postinfection and every 6 hrs thereafter for 1 day measured after 24 hrs (reference value: 8.6%); format: functional; conditions: route subcutaneous
Staphylococcus aureus [3] = assay: Antibacterial activity against Staphylococcus aureus isolate 1552 infected in Wistar rat thigh infection model assessed as bacterial load per gram of thigh at 200 mg/kg, sc administered 2 hrs postinfection and every 6 hrs thereafter for 1 day measured after 24 hrs (reference value: 8.6%); format: functional; conditions: route subcutaneous
Staphylococcus aureus [4] = assay: Antibacterial activity against Staphylococcus aureus isolate 4666 infected in Wistar rat thigh infection model assessed as bacterial load per gram of thigh at 200 mg/kg, sc administered 2 hrs postinfection and every 6 hrs thereafter for 1 day measured after 24 hrs (reference value: 8.6%); format: functional; conditions: route subcutaneous
Staphylococcus aureus [5] = assay: Antibacterial activity against Staphylococcus aureus isolate 6083 infected in Wistar rat thigh infection model assessed as bacterial load per gram of thigh at 200 mg/kg, sc administered 2 hrs postinfection and every 6 hrs thereafter for 1 day measured after 24 hrs (reference value: 8.6%); format: functional; conditions: route subcutaneous
Staphylococcus aureus [6] = assay: Antibacterial activity against Staphylococcus aureus isolate 2712 infected in Wistar rat thigh infection model assessed as bacterial load per gram of thigh at 200 mg/kg, sc administered 2 hrs postinfection and every 6 hrs thereafter for 1 day measured after 24 hrs (reference value: 8.6%); format: functional; conditions: route subcutaneous
Staphylococcus aureus [7] = assay: Antibacterial activity against Staphylococcus aureus isolate 29213 infected in Wistar rat thigh infection model assessed as bacterial load per gram of thigh at 200 mg/kg, sc administered 2 hrs postinfection and every 6 hrs thereafter for 1 day measured after 24 hrs (reference value: 8.6%); format: functional; conditions: route subcutaneous
Staphylococcus aureus [8] = assay: Antibacterial activity against Staphylococcus aureus isolate 1306 infected in Wistar rat thigh infection model assessed as bacterial load per gram of thigh at 200 mg/kg, sc administered 2 hrs postinfection and every 6 hrs thereafter for 1 day measured after 24 hrs (reference value: 8.6%); format: functional; conditions: route subcutaneous
Staphylococcus aureus [9] = assay: Antibacterial activity against Staphylococcus aureus isolate 1306 by agar dilution method; format: functional
Staphylococcus aureus [10] = assay: Antibacterial activity against Staphylococcus aureus isolate 1326 by agar dilution method; format: functional
How it was run: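 mecA-positive clinical isolate collected October–November 2006, species confirmed on Vitek 2. MIC determined by agar dilution following CLSI guidelines, with 2-μg/ml concentration steps from 2 to 16 μg/ml.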

Staphylococcus aureus [11] = assay: Antibacterial activity against Staphylococcus aureus isolate 1552 by agar dilution method; format: functional
Staphylococcus aureus [12] = assay: Antibacterial activity against Staphylococcus aureus isolate 4666 by agar dilution method; format: functional
Staphylococcus aureus [13] = assay: Antibacterial activity against Staphylococcus aureus isolate 6083 by agar dilution method; format: functional
Staphylococcus aureus [14] = assay: Antibacterial activity against Staphylococcus aureus isolate 2712 by agar dilution method; format: functional
Staphylococcus aureus [15] = assay: Antibacterial activity against mecA-negative Staphylococcus aureus isolate 29213 by agar dilution method; format: functional
Staphylococcus aureus [16] = assay: Effect on growth of Staphylococcus aureus isolate 1306 assessed as highest compound concentration at which cell growth occurred measured after 48 hrs; format: functional
How it was run: (§2)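 Overnight cultures were set to 4 McFarland in cation-adjusted MH broth and spread at about 10^8, 10^7 and 10^6 CFU, or 10^4 if growth was confluent. Colonies were counted after 48 h at 35°C. Three runs, median CFU.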

Staphylococcus aureus [17] = assay: Effect on growth of Staphylococcus aureus isolate 1326 assessed as highest compound concentration at which cell growth occurred measured after 48 hrs; format: functional; how it was run: as §2
Staphylococcus aureus [18] = assay: Effect on growth of Staphylococcus aureus isolate 1552 assessed as highest compound concentration at which cell growth occurred measured after 48 hrs; format: functional; how it was run: as §2
Staphylococcus aureus [19] = assay: Effect on growth of Staphylococcus aureus isolate 4666 assessed as highest compound concentration at which cell growth occurred measured after 48 hrs; format: functional; how it was run: as §2
Staphylococcus aureus [20] = assay: Effect on growth of mecA-negative Staphylococcus aureus isolate 29213 by assessed as highest compound concentration at which cell growth occurred measured after 48 hrs; format: functional; how it was run: as §2
Staphylococcus aureus [21] = assay: Effect on growth of Staphylococcus aureus isolate 1326 assessed as highest compound concentration at which cell growth occurred measured after 48 hrs in presence of 2% NaCl; format: functional
How it was run: (§3)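 Inocula of about 10^8 to 10^6 CFU came from a 4 McFarland suspension. Colonies were counted after 48 h at 35°C. Three runs, median CFU.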

Staphylococcus aureus [22] = assay: Effect on growth of against Staphylococcus aureus isolate 4666 assessed as highest compound concentration at which cell growth occurred measured after 48 hrs in presence of 2% NaCl; format: functional; how it was run: as §3
Staphylococcus aureus [23] = assay: Antibacterial activity against Staphylococcus aureus isolate 1306 assessed as reduction in bacterial count at 20 ug/ml after 24 hrs by time-kill assay; format: functional, organism-based; how it was run: as §1
Staphylococcus aureus [24] = assay: Antibacterial activity against Staphylococcus aureus isolate 1326 assessed as reduction in bacterial count at 20 ug/ml after 24 hrs by time-kill assay; format: functional, organism-based; how it was run: as §1
Staphylococcus aureus [25] = assay: Antibacterial activity against Staphylococcus aureus isolate 1552 assessed as reduction in bacterial count at 20 ug/ml after 24 hrs by time-kill assay; format: functional, organism-based; how it was run: as §1
Staphylococcus aureus [26] = assay: Antibacterial activity against Staphylococcus aureus isolate 4666 assessed as reduction in bacterial count at 20 ug/ml after 24 hrs by time-kill assay; format: functional, organism-based; how it was run: as §1
Staphylococcus aureus [27] = assay: Antibacterial activity against mecA-negative Staphylococcus aureus isolate 29213 assessed as reduction in bacterial count at 20 ug/ml after 24 hrs by time-kill assay; format: functional, organism-based; how it was run: as §1
Staphylococcus aureus [28] = assay: Antibacterial activity against Staphylococcus aureus isolate 6083 assessed as reduction in bacterial count at 20 ug/ml after 24 hrs by time-kill assay; format: functional, organism-based; how it was run: as §1

`Cc1onc(-c2ccccc2)c1C(=O)N[C@@H]1C(=O)N2[C@@H]1SC(C)(C)[C@@H]2C(=O)O` [OXACILLIN] was tested, and the inhibition (Staphylococcus aureus [1]) was “inactive”, the Activity (Staphylococcus aureus [2]) was 4.3% and the Activity (Staphylococcus aureus [3]) was 9.1%. It also gave an Activity (Staphylococcus aureus [4]) of 10.4%, an Activity (Staphylococcus aureus [5]) of 6.2% and an Activity (Staphylococcus aureus [6]) of 8.8%. It also gave an Activity (Staphylococcus aureus [7]) of 12.4%, an Activity (Staphylococcus aureus [8]) of 9.7% and an MIC (Staphylococcus aureus [9]) of 0.5 µg/mL (≈ 1.25 µM). It also gave an MIC (Staphylococcus aureus [10]) of 0.25 µg/mL (≈ 0.623 µM), an MIC (Staphylococcus aureus [11]) of 1 µg/mL (≈ 2.49 µM) and an MIC (Staphylococcus aureus [12]) of 1 µg/mL (≈ 2.49 µM). It also gave an MIC (Staphylococcus aureus [13]) of 6 µg/mL (≈ 14.9 µM), an MIC (Staphylococcus aureus [14]) of 256 µg/mL (≈ 638 µM) and an MIC (Staphylococcus aureus [15]) of 0.125 µg/mL (≈ 0.311 µM). The Activity (Staphylococcus aureus [16]) was 32 µg/mL, the Activity (Staphylococcus aureus [17]) was 0.5 µg/mL and the Activity (Staphylococcus aureus [18]) was 64 µg/mL. For the same compound, the Activity (Staphylococcus aureus [19]) was 1 µg/mL, the Activity (Staphylococcus aureus [20]) was 0.5 µg/mL and the Activity (Staphylococcus aureus [21]) was 1 µg/mL. For the same compound, the Activity (Staphylococcus aureus [22]) was 2 µg/mL, the inhibition (Staphylococcus aureus [23]) was “Active” and the inhibition (Staphylococcus aureus [24]) was “Active”. For the same compound, the inhibition (Staphylococcus aureus [25]) was “Active”, the inhibition (Staphylococcus aureus [26]) was “Active” and the inhibition (Staphylococcus aureus [27]) was “Active”. For the same compound, the inhibition (Staphylococcus aureus [28]) was “Active”.
